ChEMBL document CHEMBL6092210, “Synthesis, in vitro and in vivo biological evaluation of novel dual compounds targeting both acetylcholinesterase and serotonergic 5-HT4 receptors with potential interest in the treatment of Alzheimer's disease” (Eur J Med Chem, 2024)

Columns and labels:
[1] = Toxicity in C57BL/6 mouse assessed as memory impairment at 0.3 mg/kg, ip incubated for 30 mins by novel object recognition test; assay type: organism-based; details: in vivo, 0.5 h
[2] = Toxicity in C57BL/6 mouse assessed as spontaneous locomotor activity at 10 mg/kg, ip incubated for 30 mins; assay type: organism-based; details: in vivo, 0.5 h
[3] = Drug metabolism in rat liver microsome measured at 10 mins by UPLC/QE-orbitrap-MS method; assay type: ADME; details: microsomes
Procedure, shortened: (§1)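 Test compound as fumarate salt incubated with human, dog, mouse or rat liver microsomes over 0–60 min. Parent remaining measured by UPLC/QE-orbitrap-MS as relative LC/MS peak area (% of 0 min), n = 1.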

[4] = Drug metabolism in human liver microsome measured at 20 mins by UPLC/QE-orbitrap-MS method; assay type: ADME; details: microsomes; procedure, shortened: as §1
[5] = Drug metabolism in dog liver microsome measured at 20 mins by UPLC/QE-orbitrap-MS method; assay type: ADME, Canis lupus familiaris; details: microsomes; procedure, shortened: as §1
[6] = Drug metabolism in mouse liver microsome measured at 60 mins by UPLC/QE-orbitrap-MS method; assay type: ADME; details: microsomes, 1 h; procedure, shortened: as §1
[7] = Drug metabolism in rat liver microsome measured at 60 mins by UPLC/QE-orbitrap-MS method; assay type: ADME; details: microsomes, 1 h; procedure, shortened: as §1
Cytochrome P450 1A2 = target: T1, Cytochrome P450 1A2 (Homo sapiens, UniProt P05177); assay: Inhibition of CYP1A2 in human liver microsomes using phenacetin as substrate; assay type: ADME, Microsome
T1 sequence (P05177 whole entry): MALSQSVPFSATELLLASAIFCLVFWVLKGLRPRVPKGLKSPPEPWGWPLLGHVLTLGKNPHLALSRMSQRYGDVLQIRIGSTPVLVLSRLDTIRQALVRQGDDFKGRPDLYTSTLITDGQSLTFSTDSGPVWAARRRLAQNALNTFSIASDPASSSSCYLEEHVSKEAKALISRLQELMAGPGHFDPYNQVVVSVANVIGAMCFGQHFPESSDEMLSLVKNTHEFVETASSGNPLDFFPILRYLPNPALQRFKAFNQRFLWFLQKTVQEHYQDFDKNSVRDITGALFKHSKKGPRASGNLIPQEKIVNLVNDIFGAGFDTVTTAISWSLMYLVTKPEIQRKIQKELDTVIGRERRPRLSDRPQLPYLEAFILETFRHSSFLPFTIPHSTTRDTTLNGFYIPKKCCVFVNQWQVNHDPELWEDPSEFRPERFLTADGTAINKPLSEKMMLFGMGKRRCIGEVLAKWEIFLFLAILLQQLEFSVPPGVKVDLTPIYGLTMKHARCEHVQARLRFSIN
Procedure, shortened: (§2)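 Human liver microsomes with a cocktail of CYP-specific probe substrates; metabolite formation monitored for each probe reaction. Test compound (fumarate) at 0.01, 0.1, 1, 10 and 100 μM. Control inhibitors run at a single concentration for each probe reaction. IC50 estimated.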

Cytochrome P450 2C9 = Cytochrome P450 2C9 (Homo sapiens, UniProt P11712); assay: Inhibition of CYP2C9 in human liver microsomes using diclofenac as substrate; assay type: ADME, Microsome; procedure, shortened: as §2
Cytochrome P450 2C19 = Cytochrome P450 2C19 (Homo sapiens, UniProt P33261); assay: Inhibition of CYP2C19 in human liver microsomes using omeprazole as substrate; assay type: ADME, Microsome; procedure, shortened: as §2
Cytochrome P450 3A4 [8] = target: T2, Cytochrome P450 3A4 (Homo sapiens, UniProt P08684); assay: Inhibition of CYP3A4 in human liver microsomes using Omeprazole as substrate; assay type: ADME, Microsome; procedure, shortened: as §2
Cytochrome P450 3A4 [9] = target: T2, Cytochrome P450 3A4; assay: Inhibition of CYP3A4 in human liver microsomes using Testosterone as substrate; assay type: ADME, Microsome; procedure, shortened: as §2
Cytochrome P450 3A4 [10] = target: T2, Cytochrome P450 3A4; assay: Inhibition of CYP3A4 in human liver microsomes using Midazolam as substrate; assay type: ADME, Microsome; procedure, shortened: as §2
[11] = Clearance in C57BL6 mouse at 3 mg/kg, iv; assay type: ADME, organism-based; details: in vivo
Procedure, shortened: (§3)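 Single iv dose of 0.3, 1 or 3 mg/kg in 0.9 % saline, three animals per dose (C57Bl6 mice, Wistar rats). Terminal cardiac-puncture blood under isoflurane at six time points. Plasma protein-precipitated and assayed by UHPLC–MS/MS (LLOQ 1 ng/mL). Parameters from non-compartmental analysis.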

[12] = Half life in C57BL6 mouse at 0.3 to 3 mg/kg, iv; assay type: ADME, organism-based; details: in vivo, dose 0.3-3 mg/kg; procedure, shortened: as §3

T2 sequence (P08684 whole entry): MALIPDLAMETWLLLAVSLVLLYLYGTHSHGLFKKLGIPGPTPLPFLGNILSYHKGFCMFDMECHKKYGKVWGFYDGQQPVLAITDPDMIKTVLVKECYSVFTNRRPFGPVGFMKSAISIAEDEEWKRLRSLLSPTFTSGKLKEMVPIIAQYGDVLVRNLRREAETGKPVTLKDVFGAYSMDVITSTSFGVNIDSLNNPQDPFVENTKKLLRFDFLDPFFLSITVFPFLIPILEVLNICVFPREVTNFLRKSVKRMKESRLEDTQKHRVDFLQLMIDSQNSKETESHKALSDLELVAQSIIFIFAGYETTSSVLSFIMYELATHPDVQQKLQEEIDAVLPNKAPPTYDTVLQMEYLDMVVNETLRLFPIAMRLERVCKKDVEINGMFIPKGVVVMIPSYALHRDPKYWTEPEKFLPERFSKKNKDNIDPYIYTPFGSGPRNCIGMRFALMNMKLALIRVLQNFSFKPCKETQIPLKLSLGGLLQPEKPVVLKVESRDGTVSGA
Chain of Cytochrome P450 2C9 (P11712 whole entry): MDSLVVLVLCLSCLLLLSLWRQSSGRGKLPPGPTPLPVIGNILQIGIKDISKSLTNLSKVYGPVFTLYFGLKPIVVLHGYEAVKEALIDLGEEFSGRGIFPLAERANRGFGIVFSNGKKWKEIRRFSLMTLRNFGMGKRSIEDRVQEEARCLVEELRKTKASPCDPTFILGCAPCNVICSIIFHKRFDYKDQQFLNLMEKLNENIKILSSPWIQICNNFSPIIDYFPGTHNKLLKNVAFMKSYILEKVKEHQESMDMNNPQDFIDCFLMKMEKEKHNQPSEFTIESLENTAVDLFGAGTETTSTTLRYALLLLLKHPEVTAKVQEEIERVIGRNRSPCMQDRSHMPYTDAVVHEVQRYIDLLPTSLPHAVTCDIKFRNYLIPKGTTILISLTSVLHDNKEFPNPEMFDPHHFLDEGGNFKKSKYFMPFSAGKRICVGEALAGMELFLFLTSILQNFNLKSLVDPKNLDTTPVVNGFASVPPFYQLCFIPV
Chain of Cytochrome P450 2C19 (P33261 whole entry): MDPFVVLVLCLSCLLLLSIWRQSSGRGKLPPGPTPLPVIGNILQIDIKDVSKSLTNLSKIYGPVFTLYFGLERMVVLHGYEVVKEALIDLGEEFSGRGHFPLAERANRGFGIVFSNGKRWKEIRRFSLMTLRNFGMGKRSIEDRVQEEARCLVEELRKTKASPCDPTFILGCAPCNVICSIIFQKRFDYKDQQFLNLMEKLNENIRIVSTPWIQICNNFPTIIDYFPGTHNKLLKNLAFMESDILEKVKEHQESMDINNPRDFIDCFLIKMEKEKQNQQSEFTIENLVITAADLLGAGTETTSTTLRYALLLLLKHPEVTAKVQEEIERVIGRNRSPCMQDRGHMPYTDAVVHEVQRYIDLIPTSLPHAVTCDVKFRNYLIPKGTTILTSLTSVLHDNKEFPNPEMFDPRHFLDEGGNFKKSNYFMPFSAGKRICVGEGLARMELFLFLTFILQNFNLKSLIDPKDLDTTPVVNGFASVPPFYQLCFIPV

For `COc1cc(N)c(F)cc1C(=O)CCC1CCN(CC2CCCCC2)CC1.O=C(O)/C=C/C(=O)O`, the Activity [1] was “Non-toxic”, the Activity [2] was “Non-toxic” and the Drug metabolism [3] was 26%. The Drug metabolism [4] was 78%, the Drug metabolism [5] was 60% and the Drug metabolism [6] was 17%. It also gave a Drug metabolism [7] of 6%, an IC50 (Cytochrome P450 1A2) of 83.1 µM and an IC50 (Cytochrome P450 2C9) of over 100 µM. The IC50 (Cytochrome P450 2C19) was 7.2 µM, the IC50 (Cytochrome P450 3A4 [8]) was 5.4 µM and the IC50 (Cytochrome P450 3A4 [9]) was 8 µM. The IC50 (Cytochrome P450 3A4 [10]) was 23.1 µM, the clearance [11] was 11.5 L/h/kg and the half-life [12] was 47.8 min.
